Test results published in ChEMBL document CHEMBL3112561, “Small molecule disruptors of the glucokinase-glucokinase regulatory protein interaction: 2. Leveraging structure-based drug design to identify analogues with improved pharmacokinetic profiles” (J Med Chem, 2014).

Assays:
Liver microsome [1] = test: Drug metabolism in human liver microsomes assessed as oxidation of bicyclic morpholine ring; type: ADME
Liver microsome [2] = test: Drug metabolism in rat liver microsomes assessed as oxidation of bicyclic morpholine ring; type: ADME
Mus musculus [3] = test: Unbound maximum concentration in C57Bl6 mouse at 100 mg/kg, po; type: ADME, organism-based; parameters: dose 100 mg/kg, route oral; conditions: in vivo
[4] = Ratio of EC50 for induction of GK translocation from nucleus to cytoplasm of mouse hepatocytes to ratio of unbound maximum concentration in C57Bl6 mouse; parameters: species or system Hepatocyte
[5] = Fraction unbound in rat plasma at 10 mg/kg, po by rapid equilibrium dialysis method; type: ADME, organism-based; parameters: dose 10 mg/kg, route oral
Outline: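 Plasma fraction unbound measured by rapid equilibrium dialysis.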

[6] = Mean residence time in rat at 10 mg/kg, po; type: ADME, organism-based; parameters: dose 10 mg/kg, route oral; conditions: in vivo
Outline: (§1)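 Oral PK at 10 mg/kg in 1% Tween 80, 2% HPMC, 97% water, […]; mean residence time from plasma profile.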

[7] = Oral bioavailability in rat at 10 mg/kg; type: ADME, organism-based; conditions: in vivo
[8] = Clearance in rat at 2 mg/kg, iv; type: ADME, organism-based; parameters: dose 2 mg/kg, route intravenous; conditions: in vivo
[9] = Volume of distribution at steady state in rat at 2 mg/kg, iv; type: ADME, organism-based; parameters: dose 2 mg/kg, route intravenous; conditions: in vivo, read-out: Vdss
Outline: (§2)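 Intravenous PK at 2 mg/kg in 100% DMSO; steady-state volume of distribution derived from plasma profile.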

[10] = Intrinsic clearance in human liver microsomes at 1 uM after 30 mins in presence of NADPH; type: ADME; conditions: read-out: CLH
[11] = biological target: T1, Glucokinase regulatory protein (Mus musculus, UniProt Q91X44); test: Induction of GK translocation from nucleus to cytoplasm of mouse hepatocytes preincubated for 20 mins followed by glucose challenge measured after 40 mins by Hoechst 33342 staining-based assay; type: cell-based, Hepatocyte
T1 sequence (Q91X44 whole entry): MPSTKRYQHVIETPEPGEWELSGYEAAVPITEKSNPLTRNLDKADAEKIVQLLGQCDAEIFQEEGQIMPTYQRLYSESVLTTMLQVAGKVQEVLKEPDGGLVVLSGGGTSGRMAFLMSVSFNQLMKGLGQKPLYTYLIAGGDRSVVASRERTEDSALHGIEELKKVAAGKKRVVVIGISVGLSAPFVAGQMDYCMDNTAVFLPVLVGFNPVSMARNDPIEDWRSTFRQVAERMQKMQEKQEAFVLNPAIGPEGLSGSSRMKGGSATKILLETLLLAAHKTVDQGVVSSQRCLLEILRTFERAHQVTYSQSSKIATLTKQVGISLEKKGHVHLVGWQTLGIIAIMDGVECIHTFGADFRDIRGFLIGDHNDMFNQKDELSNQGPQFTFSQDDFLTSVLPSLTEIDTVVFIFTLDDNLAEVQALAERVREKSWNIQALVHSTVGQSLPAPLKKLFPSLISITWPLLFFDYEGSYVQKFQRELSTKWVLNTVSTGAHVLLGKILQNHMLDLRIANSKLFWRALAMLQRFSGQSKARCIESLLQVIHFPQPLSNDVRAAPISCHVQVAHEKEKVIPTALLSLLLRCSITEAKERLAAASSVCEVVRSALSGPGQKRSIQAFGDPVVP

Plasma [12] = test: Unbound plasma concentration in insulin-resistant db/db mouse at 30 mg/kg, po measured at 6 hrs; type: ADME, organism-based; parameters: dose 30 mg/kg, route oral; conditions: in vivo
Outline: (§3)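 Fed db/db mice dosed orally (10, 30, 100 mg/kg) in 2% HPMC/1% Tween 80 vehicle, pH 2.2 (MSA), gavaged at 9:00 AM. A 15 μL whole-blood sample taken at 6 h post-dose for drug exposure, reported as unbound plasma concentration.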

Plasma [13] = test: Unbound plasma concentration in insulin-resistant db/db mouse at 100 mg/kg, po measured at 6 hrs; type: ADME, organism-based; parameters: dose 100 mg/kg, route oral; conditions: in vivo; outline: as §3
Plasma [14] = test: Unbound plasma concentration in insulin-resistant db/db mouse at 10 mg/kg, po measured at 6 hrs; type: ADME, organism-based; parameters: dose 10 mg/kg, route oral; conditions: in vivo; outline: as §3
Mus musculus [15] = test: Unbound maximum concentration in C57Bl6 mouse at 10 mg/kg, po; type: ADME, organism-based; parameters: dose 10 mg/kg, route oral; conditions: in vivo
[16] = Oral bioavailability in C57Bl6 mouse at 10 mg/kg; type: ADME, organism-based; conditions: in vivo
[17] = Mean residence time in C57Bl6 mouse at 10 mg/kg, po; type: ADME, organism-based; parameters: dose 10 mg/kg, route oral; conditions: in vivo; outline: as §1
[18] = Volume of distribution at steady state in C57Bl6 mouse at 2 mg/kg, iv; type: ADME, organism-based; parameters: dose 2 mg/kg, route intravenous; conditions: in vivo, read-out: Vdss; outline: as §2

| SMILES | Drug metabolism (Liver microsome [1]) | Drug metabolism (Liver microsome [2]) | fCmax (Mus musculus [3]) [µM] | Ratio [4] | fraction unbound [5] | MRT [6] [h] | bioavailability [7] [%] | clearance [8] [mL/min/kg] | Vd [9] [L/kg] | microsomal CLint at 1 µM [10] [µL/min/mg] | EC50 [11] [nM] | Cp(f) (Plasma [12]) [nM] | Cp(f) (Plasma [13]) [nM] | Cp(f) (Plasma [14]) [nM] | fCmax (Mus musculus [15]) [µM] | bioavailability [16] [%] | MRT [17] [h] | Vd [18] [L/kg] |
| --- | --- | --- | --- | --- | --- | --- | --- | --- | --- | --- | --- | --- | --- | --- | --- | --- | --- | --- |
| C[C@H]1COCCN1C[C@H]1CN(S(=O)(=O)c2cccs2)CCN1c1ccc([C@@](C)(O)C(F)(F)F)cc1 | Active | Active | 0.032 | 50 | 0.037 | 4.4 | 7 | 68.3 | 8.3 | 353 | 1790 |  |  |  |  |  |  |  |
| CC#C[C@H]1CN(S(=O)(=O)c2ccc(N)nc2)CCN1c1ccc([C@@](C)(O)C(F)(F)F)cc1 |  |  |  |  |  | 4.6 | 82 |  | 1.6 |  |  | 240 | 786 | 58 | 0.292 | 39 | 5.3 | 1 |
